Reference: ChEMBL document CHEMBL1146772, “Design, synthesis, and structure-activity relationship of new isobenzofuranone ligands of protein kinase C” (Bioorg Med Chem Lett, 2004)

Columns and labels:
[1] = target: T1, Protein kinase C alpha type (Homo sapiens, UniProt P17252); assay: Binding affinity for protein kinase C alpha
[2] = target: T1, Protein kinase C alpha type; assay: Displacement of [3H]PDBu from PKC alpha at 100 uM; range 20 to 40
Outline: (§1)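 Competitive [3H]PDBu binding to recombinant human PKCα (Sf9-expressed), 4.3-4.8 nM, in 50 mM Tris-HCl pH 7.5 containing 4 mM CaCl2, 100 µg/mL sonicated phosphatidylserine, 4 mg/mL BSA and 10 nM [3H]PDBu. Incubation 2 h at 0 °C, then filtration on PEI-treated glass-fiber filters and scintillation counting. 10 µM TPA defined background/nonspecific binding. Ki derived using [3H]PDBu Kd 0.19 nM (Scatchard).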

[3] = target: T1, Protein kinase C alpha type; assay: Displacement of [3H]PDBu from PKC alpha at 100 uM; range 60 to 80; outline: as §1
[4] = target: T1, Protein kinase C alpha type; assay: Displacement of [3H]PDBu from PKC alpha at 100 uM; range 0 to 20; outline: as §1
[5] = target: T1, Protein kinase C alpha type; assay: Displacement of [3H]PDBu from PKC alpha at 100 uM; range 40 to 60; outline: as §1
[6] = target: T1, Protein kinase C alpha type; assay: Displacement of [3H]PDBu from PKC alpha at 100 uM.; outline: as §1

Row | SMILES | Ki [1] [nM] | also measured
1 | CCCCCCCCCCCCOc1cccc2c1C(=O)O[C@@]2(CO)COC(C)=O | 540 | inhibition [2]: 35%
2 | CCCCCCCCCCCCOc1cccc2c1C(=O)O[C@]2(CO)COC(C)=O | 540 | inhibition [3]: 75%
3 | CC(=O)OC[C@@]1(CO)OC(=O)c2c(OCc3ccccc3)cccc21 | 540 | inhibition [4]: 9%
4 | CCCCCCCCCCCCOc1cccc2c1C(=O)O[C@@]2(CO)COC(=O)C(C)(C)C | 122 | –

The next lines start with results.

Row | Ki [1] [nM] | SMILES | also measured
5 | 122 | CCCCCCCCCCOc1cccc2c1C(=O)O[C@@]2(CO)COC(C)=O | inhibition [2]: 21%
6 | 122 | CCCCCCCCCCOc1cccc2c1C(=O)O[C@]2(CO)COC(C)=O | inhibition [5]: 59%
7 | 122 | C=CCOC(=O)Oc1cccc2c1C(=O)O[C@]2(CO)COC(C)=O | inhibition [6]: 0%
